Measurements as given in PMC13170702 (Nuclear medicine and biology, 2025).

Assay: organ radiation dose estimates, OLINDA 2.0, ICRP-103
Format: in vivo, human
Summary of the method: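 Whole-body PET-MR ran as nine scans to 214 min. Organ VOIs were drawn in AMIDE, giving decay-corrected %IA per VOI; remainder = whole body minus measured organs. TIACs came from the EXM exponential model (OLINDA 1.1). Per-participant organ doses were computed in OLINDA 2.0 with 73 kg adult male or 60 kg female models. Effective dose (mSv) = organ absorbed doses × ICRP-103 tissue weighting factors.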

Estimated dose, Thyroid (Female n=4, mean±SD): 0.0239±0.0171 mGy/MBq | Estimated dose, Urinary bladder wall (Female n=4, mean±SD): 0.0516±0.0371 mGy/MBq | Estimated dose, Uterus (Female n=4, mean±SD): 0.0573±0.0514 mGy/MBq | Effective dose (whole body) (M1 (326 MBq)): 6.65 mSv | Estimated absorbed dose, Adrenals (M1 (326 MBq)): 13.5 mGy | Estimated absorbed dose, Brain (M1 (326 MBq)): 5.47 mGy | Estimated absorbed dose, Colon, left (M1 (326 MBq)): 5.63 mGy | Estimated absorbed dose, Colon, right (M1 (326 MBq)): 4.95 mGy | Estimated absorbed dose, Esophagus (M1 (326 MBq)): 5.18 mGy | Estimated absorbed dose, Eyes (M1 (326 MBq)): 2.26 mGy | Estimated absorbed dose, Gallbladder wall (M1 (326 MBq)): 10.3 mGy | Estimated absorbed dose, Heart wall (M1 (326 MBq)): 9.25 mGy | Estimated absorbed dose, Kidneys (M1 (326 MBq)): 70.7 mGy | Estimated absorbed dose, Liver (M1 (326 MBq)): 17.5 mGy | Estimated absorbed dose, Lungs (M1 (326 MBq)): 17.0 mGy | Estimated absorbed dose, Osteogenic cells (M1 (326 MBq)): 2.80 mGy | Estimated absorbed dose, Pancreas (M1 (326 MBq)): 5.93 mGy | Estimated absorbed dose, Prostate (M1 (326 MBq)): 3.21 mGy | Estimated absorbed dose, Rectum (M1 (326 MBq)): 3.35 mGy | Estimated absorbed dose, Red marrow (M1 (326 MBq)): 3.48 mGy | Estimated absorbed dose, Salivary glands (M1 (326 MBq)): 2.64 mGy | Estimated absorbed dose, Small intestine (M1 (326 MBq)): 17.2 mGy | Estimated absorbed dose, Spleen (M1 (326 MBq)): 24.9 mGy | Estimated absorbed dose, Stomach wall (M1 (326 MBq)): 5.27 mGy | Estimated absorbed dose, Testes (M1 (326 MBq)): 2.11 mGy | Estimated absorbed dose, Thymus (M1 (326 MBq)): 14.7 mGy | Estimated absorbed dose, Thyroid (M1 (326 MBq)): 4.36 mGy | Estimated absorbed dose, Urinary bladder wall (M1 (326 MBq)): 3.68 mGy | Effective dose (whole body) (M2 (289 MBq)): 4.65 mSv | Estimated absorbed dose, Adrenals (M2 (289 MBq)): 12.3 mGy | Estimated absorbed dose, Brain (M2 (289 MBq)): 2.94 mGy | Estimated absorbed dose, Colon, left (M2 (289 MBq)): 5.05 mGy | Estimated absorbed dose, Colon, right (M2 (289 MBq)): 4.10 mGy | Estimated absorbed dose, Esophagus (M2 (289 MBq)): 4.39 mGy | Estimated absorbed dose, Eyes (M2 (289 MBq)): 1.91 mGy | Estimated absorbed dose, Gallbladder wall (M2 (289 MBq)): 6.09 mGy | Estimated absorbed dose, Heart wall (M2 (289 MBq)): 33.5 mGy | Estimated absorbed dose, Kidneys (M2 (289 MBq)): 74.2 mGy | Estimated absorbed dose, Liver (M2 (289 MBq)): 10.1 mGy | Estimated absorbed dose, Lungs (M2 (289 MBq)): 2.65 mGy | Estimated absorbed dose, Osteogenic cells (M2 (289 MBq)): 2.33 mGy | Estimated absorbed dose, Pancreas (M2 (289 MBq)): 44.4 mGy | Estimated absorbed dose, Prostate (M2 (289 MBq)): 2.91 mGy | Estimated absorbed dose, Rectum (M2 (289 MBq)): 2.77 mGy | Estimated absorbed dose, Red marrow (M2 (289 MBq)): 2.76 mGy | Estimated absorbed dose, Salivary glands (M2 (289 MBq)): 2.20 mGy | Estimated absorbed dose, Small intestine (M2 (289 MBq)): 4.04 mGy | Estimated absorbed dose, Spleen (M2 (289 MBq)): 9.84 mGy | Estimated absorbed dose, Stomach wall (M2 (289 MBq)): 5.89 mGy | Estimated absorbed dose, Testes (M2 (289 MBq)): 2.02 mGy | Estimated absorbed dose, Thymus (M2 (289 MBq)): 5.86 mGy | Estimated absorbed dose, Thyroid (M2 (289 MBq)): 2.40 mGy | Estimated absorbed dose, Urinary bladder wall (M2 (289 MBq)): 4.70 mGy | Effective dose (whole body) (M3 (70.3 MBq)): 1.25 mSv | Estimated absorbed dose, Adrenals (M3 (70.3 MBq)): 2.34 mGy | Estimated absorbed dose, Brain (M3 (70.3 MBq)): 0.810 mGy | Estimated absorbed dose, Colon, left (M3 (70.3 MBq)): 0.970 mGy | Estimated absorbed dose, Colon, right (M3 (70.3 MBq)): 0.900 mGy | Estimated absorbed dose, Esophagus (M3 (70.3 MBq)): 1.00 mGy | Estimated absorbed dose, Eyes (M3 (70.3 MBq)): 0.450 mGy | Estimated absorbed dose, Gallbladder wall (M3 (70.3 MBq)): 1.53 mGy | Estimated absorbed dose, Heart wall (M3 (70.3 MBq)): 1.84 mGy | Estimated absorbed dose, Kidneys (M3 (70.3 MBq)): 12.4 mGy | Estimated absorbed dose, Liver (M3 (70.3 MBq)): 2.85 mGy | Estimated absorbed dose, Lungs (M3 (70.3 MBq)): 3.35 mGy | Estimated absorbed dose, Osteogenic cells (M3 (70.3 MBq)): 0.557 mGy | Estimated absorbed dose, Pancreas (M3 (70.3 MBq)): 1.15 mGy | Estimated absorbed dose, Prostate (M3 (70.3 MBq)): 0.724 mGy | Estimated absorbed dose, Rectum (M3 (70.3 MBq)): 0.702 mGy | Estimated absorbed dose, Red marrow (M3 (70.3 MBq)): 0.692 mGy | Estimated absorbed dose, Salivary glands (M3 (70.3 MBq)): 0.536 mGy | Estimated absorbed dose, Small intestine (M3 (70.3 MBq)): 1.93 mGy | Estimated absorbed dose, Spleen (M3 (70.3 MBq)): 2.65 mGy | Estimated absorbed dose, Stomach wall (M3 (70.3 MBq)): 0.984 mGy | Estimated absorbed dose, Testes (M3 (70.3 MBq)): 0.477 mGy | Estimated absorbed dose, Thymus (M3 (70.3 MBq)): 1.58 mGy | Estimated absorbed dose, Thyroid (M3 (70.3 MBq)): 0.830 mGy | Estimated absorbed dose, Urinary bladder wall (M3 (70.3 MBq)): 2.00 mGy | Effective dose (whole body) (M4 (153 MBq)): 2.62 mSv | Estimated absorbed dose, Adrenals (M4 (153 MBq)): 5.67 mGy | Estimated absorbed dose, Brain (M4 (153 MBq)): 2.17 mGy | Estimated absorbed dose, Colon, left (M4 (153 MBq)): 2.46 mGy | Estimated absorbed dose, Colon, right (M4 (153 MBq)): 2.15 mGy | Estimated absorbed dose, Esophagus (M4 (153 MBq)): 2.06 mGy | Estimated absorbed dose, Eyes (M4 (153 MBq)): 1.08 mGy | Estimated absorbed dose, Gallbladder wall (M4 (153 MBq)): 3.76 mGy | Estimated absorbed dose, Heart wall (M4 (153 MBq)): 3.73 mGy | Estimated absorbed dose, Kidneys (M4 (153 MBq)): 31.2 mGy | Estimated absorbed dose, Liver (M4 (153 MBq)): 5.85 mGy | Estimated absorbed dose, Lungs (M4 (153 MBq)): 5.53 mGy | Estimated absorbed dose, Osteogenic cells (M4 (153 MBq)): 1.28 mGy | Estimated absorbed dose, Pancreas (M4 (153 MBq)): 3.39 mGy | Estimated absorbed dose, Prostate (M4 (153 MBq)): 1.60 mGy | Estimated absorbed dose, Rectum (M4 (153 MBq)): 1.64 mGy | Estimated absorbed dose, Red marrow (M4 (153 MBq)): 1.54 mGy | Estimated absorbed dose, Salivary glands (M4 (153 MBq)): 1.26 mGy | Estimated absorbed dose, Small intestine (M4 (153 MBq)): 6.45 mGy | Estimated absorbed dose, Spleen (M4 (153 MBq)): 8.39 mGy | Estimated absorbed dose, Stomach wall (M4 (153 MBq)): 2.22 mGy | Estimated absorbed dose, Testes (M4 (153 MBq)): 1.09 mGy | Estimated absorbed dose, Thymus (M4 (153 MBq)): 5.87 mGy | Estimated absorbed dose, Thyroid (M4 (153 MBq)): 2.28 mGy | Estimated absorbed dose, Urinary bladder wall (M4 (153 MBq)): 2.61 mGy | Effective dose (whole body) (Male n=4, mean±SD): 0.0179±0.0018 mSv/MBq | Estimated dose, Adrenals (Male n=4, mean±SD): 0.0386±0.0043 mGy/MBq | Estimated dose, Brain (Male n=4, mean±SD): 0.0132±0.0029 mGy/MBq | Estimated dose, Esophagus (Male n=4, mean±SD): 0.0147±0.0011 mGy/MBq | Estimated dose, Eyes (Male n=4, mean±SD): 0.00678±0.00029 mGy/MBq | Estimated dose, Gallbladder wall (Male n=4, mean±SD): 0.0248±0.0048 mGy/MBq | Estimated dose, Heart wall (Male n=4, mean±SD): 0.0488±0.0449 mGy/MBq | Estimated dose, Kidneys (Male n=4, mean±SD): 0.214±0.034 mGy/MBq | Estimated dose, Left colon (Male n=4, mean±SD): 0.0162±0.0017 mGy/MBq | Estimated dose, Liver (Male n=4, mean±SD): 0.0419±0.0082 mGy/MBq | Estimated dose, Lungs (Male n=4, mean±SD): 0.0363±0.0193 mGy/MBq | Estimated dose, Osteogenic cells (Male n=4, mean±SD): 0.00825±0.00031 mGy/MBq | Estimated dose, Pancreas (Male n=4, mean±SD): 0.0527±0.0676 mGy/MBq | Estimated dose, Prostate (Male n=4, mean±SD): 0.0102±0.0003 mGy/MBq | Estimated dose, Rectum (Male n=4, mean±SD): 0.0101±0.0005 mGy/MBq | Estimated dose, Red marrow (Male n=4, mean±SD): 0.0101±0.0005 mGy/MBq | Estimated dose, Right colon (Male n=4, mean±SD): 0.0141±0.0010 mGy/MBq | Estimated dose, Salivary Glands (Male n=4, mean±SD): 0.00791±0.0003 mGy/MBq | Estimated dose, Small intestine (Male n=4, mean±SD): 0.0341±0.0169 mGy/MBq | Estimated dose, Spleen (Male n=4, mean±SD): 0.0508±0.0194 mGy/MBq | Estimated dose, Stomach wall (Male n=4, mean±SD): 0.0163±0.0029 mGy/MBq | Estimated dose, Testes (Male n=4, mean±SD): 0.00684±0.00028 mGy/MBq | Estimated dose, Thymus (Male n=4, mean±SD): 0.0316±0.0122 mGy/MBq | Estimated dose, Thyroid (Male n=4, mean±SD): 0.0121±0.0028 mGy/MBq | Estimated dose, Urinary bladder wall (Male n=4, mean±SD): 0.0183±0.0073 mGy/MBq
SMILES: COC(=O)[C@@H](N)CC(=O)Nc1ccc2c(c1)Cc1cc([18F])ccc1-2 [[^18F]RP-115, methyl N^4-(7-[^18F]fluoro-9H-fluoren-2-yl)asparaginate]
